# Measured values from different studies.
# Each line is one published result; the experiments were not run side by side.
# HTR5A: 5-hydroxytryptamine receptor 5A (HTR5A, Homo sapiens, UniProt P47898)
# ABHD6: Monoacylglycerol lipase ABHD6 (ABHD6, Homo sapiens, UniProt Q9BV23)
# VASP: Vasodilator-stimulated phosphoprotein (VASP, Homo sapiens, UniProt P50552)
Compound,target,test,conditions,quantity,result
CN1CCc2c(c3ccccc3n2Cc2ccccc2)C1,HTR5A,"ligand displacement, radioligand",,Ki,130 nM
COc1ccc(N(C)C(=O)Oc2nsnc2N2CCCCC2)cc1,ABHD6,"enzyme activity, inhibitor, fluorescence",lysate,IC50,263 nM
CC(=O)N[C@@H](Cc1ccccc1Cl)C(=O)N1CCC[C@H]1C(=O)N1CCC[C@H]1C(=O)N1CCC[C@H]1C(=O)N1CCC[C@H]1C(=O)O,VASP,"binding, fluorescence",,Kd,13000 nM
Cc1ccc(N(C)C(=O)Oc2nsnc2N2CCCCC2)cc1,ABHD6,"enzyme activity, inhibitor, fluorescence",lysate,IC50,150 nM
CC(=O)N[C@@H](CO)C(=O)N[C@@H](Cc1ccccc1)C(=O)N[C@@H](CCC(=O)O)C(=O)N[C@@H](Cc1ccccc1)C(=O)N1CCC[C@H]1C(=O)N1CCC[C@H]1C(=O)N1CCC[C@H]1C(=O)N1CCC[C@H]1C(=O)N[C@H](C(=O)N[C@@H](CCC(=O)O)C(=O)N[C@@H](CC(=O)O)C(=O)N[C@@H](CCC(=O)O)C(=O)N[C@@H](CC(C)C)C(N)=O)[C@@H](C)O,VASP,"binding, fluorescence",,Kd,19000 nM
Cc1ccc(Cc2ccc3c(c2)CN(C(=O)[C@@H](N)Cc2c(C)cc(O)cc2C)CC3)cc1,"Mu-type opioid receptor (Oprm1, Rattus norvegicus, UniProt P33535)","ligand displacement, radioligand",cell membranes,Ki,114 nM
O=C(COc1ccc2cc(C(=O)Nc3ccccc3)ccc2c1)NCc1ccc(OP(=O)(O)O)c(OP(=O)(O)O)c1,"Signal transducer and activator of transcription 6, SH2 (Homo sapiens, UniProt P42226)","ligand displacement, FP",,Ki,3470 nM
CNC(=O)c1cccc(-c2ccc(O[C@H]3O[C@H](CO)[C@@H](O)[C@H](O)[C@@H]3O)cc2)c1,"Type 1 fimbrin D-mannose specific adhesin, N-terminal domain (fimH, Escherichia coli K-12, UniProt P08191)","binding, BLI",,Kd,0.01 nM
CN(C(=O)Oc1nsnc1N1CCCCC1)c1ccc([N+](=O)[O-])cc1,ABHD6,"enzyme activity, inhibitor, fluorescence",lysate,IC50,1250 nM
CNc1nc2cc(OCCCCN3CCN(c4cccc(Cl)c4Cl)CC3)ccc2s1,HTR5A,"ligand displacement, radioligand",,Ki,1300 nM
CN(C(=O)Oc1nsnc1N1CCCCC1)c1cccc([N+](=O)[O-])c1,ABHD6,"enzyme activity, inhibitor, fluorescence",lysate,IC50,1200 nM
CC(CCc1ccc(O)cc1)NCCc1ccc(O)c(O)c1 (stereo not drawn),"D(4) dopamine receptor (DRD4, Homo sapiens, UniProt P21917)","ligand displacement, radioligand",,IC50,2420 nM
